Results published in ChEMBL document CHEMBL1124764, “Cytotoxicity and antitumor activity of some tetrahedral bis(diphosphino)gold(I) chelates” (J Med Chem, 1990).

Tested on: B16
Assay: (§1) In vivo maximum increase in lifespan produced in mice bearing ip B16 melanoma implanted tumor
Format: functional, organism-based
Conditions: Mus musculus
Method in brief: (§2)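 M5076 sarcoma or B16 melanoma was maintained by serial transplantation in syngeneic mice and implanted ip. B6D2F1 mice received complexes ip daily for 10 days at five log-spaced doses encompassing the MTD. Activity was scored as increase in median lifespan versus untreated controls, at MTD; >25% ILS counted as active.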
Substance “Bis [1,2-bis(diphenylphosphino)ethane] gold (I) Chloride Hydrate [listing 1 of 2 here]” has an ILS of 38%.

Tested on: Mus musculus
Assay: In vivo maximally tolerated dose for B6D2F mice on an every day ip for 10 days regimen.
Format: functional, organism-based
Conditions: not given
Method in brief: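 B6D2F1 mice with ip-implanted M5076 reticulum cell sarcoma or B16 melanoma, kept by serial transplant in syngeneic mice. Complex dissolved in minimal DMA or ethanol plus equal saline, with Cremophor-EL if it precipitated. Made just before use and given ip daily for 10 days at five log-spaced doses spanning the MTD. Activity judged by median lifespan prolongation.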
In the case of “Bis [1,2-bis(diphenylphosphino)ethane] gold (I) Chloride Hydrate [listing 1 of 2 here]”, the MTD (uM day-1 kg-1) is reported as 2.
Work on “Bis [1,2-bis(diphenylphosphino)ethane] gold (I) Iodide Hydrate” yielded an MTD (uM day-1 kg-1) of 2.
In the case of “Bis [1,2-bis(diphenylphosphino)ethene] gold (I) Chloride [listing 1 of 2 here]”, the MTD (uM day-1 kg-1) is reported as 2.
Substance “Bis [1,2-bis(diphenylphosphino)propane] gold (I) Chloride [listing 1 of 2 here]” has an MTD (uM day-1 kg-1) of 2.
Substance “Bis [1,2-bis(dipyridine-2-ylphosphino)ethane] gold (I) Chloride Hydrate; chloride” has an MTD (uM day-1 kg-1) of 8.
For “Bis [1,2-bis(dipyridine-4-ylphosphino)ethane] gold (I) Chloride Hydrate; chloride”, the MTD (uM day-1 kg-1) was 4.
“Bis [1-dipphenyl,2-phenylmethylphosphino)ethane] gold (I) Chloride Hydrate; chloride” showed an MTD (uM day-1 kg-1) of 2.
Substance “Bis [(1-diphenylphosphino, 2-diethyl) ethane] gold (I) Chloride [listing 1 of 2 here]” has an MTD (uM day-1 kg-1) of 2.
Substance CISPLATIN has an MTD (uM day-1 kg-1) of 5.

Tested on: P388
Assay: In vivo maximum increase in lifespan produced in mice bearing ip P388 leukemia
Format: functional, organism-based
Conditions: Mus musculus
Method in brief: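 B6D2F1 mice were inoculated ip with 10⁶ P388 leukemia cells. Complexes in DMA or ethanol plus saline (Cremophor-EL if precipitating) were given ip in 0.5 mL on days 1–5, starting 24 h after inoculation, at five log-spaced doses. Untreated and cisplatin controls were included. Mice were monitored daily for 45 days. ILS = % increase in median survival versus untreated controls, at MTD; >30% counted as active.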
In the case of “Bis [1,2-bis(diphenylphosphino)ethane] gold (I) 2-hydroxy-1-ethane sulphonate”, the ILS is reported as 78%.
With “Bis [1,2-bis(diphenylphosphino)ethane] gold (I) Bromide Hydrate” the ILS was 83%.
Substance “Bis [1,2-bis(diphenylphosphino)ethane] gold (I) Chloride Hydrate [listing 1 of 2 here]” has an ILS of 83%.
In the case of “Bis [1,2-bis(diphenylphosphino)ethane] gold (I) Iodide Hydrate”, the ILS is reported as 150%.
Substance “Bis [1,2-bis(diphenylphosphino)ethane] gold (I) Methanesulfonate” has an ILS of 81%.
In the case of “Bis [1,2-bis(diphenylphosphino)ethane] gold (I) Nitrate [listing 1 of 2 here]”, the ILS is reported as 90%.
“Bis [1,2-bis(diphenylphosphino)ethene] gold (I) Chloride [listing 1 of 2 here]” gave an ILS of 92%.
Work on “Bis [1,2-bis(diphenylphosphino)propane] gold (I) Chloride [listing 1 of 2 here]” yielded an ILS of 89%.
For “Bis [1,2-bis(dipyridine-2-ylphosphino)ethane] gold (I) Chloride Hydrate; chloride”, the ILS was 75%.
For “Bis [1,2-bis[bis(3-fluorophenyl)phosphino)ethane] gold (I) Chloride”, the ILS was 55%.
“Bis [1,2-bis[bis(4-fluorophenyl)phosphino)ethane] gold (I) Chloride” gave an ILS of 50%.
“Bis [1,2-bis[bis(5-H-dibenzophospholyl)ethane] gold (I) Nitrate” showed an ILS of 61%.
In the case of “Bis [1-dipphenyl,2-phenylmethylphosphino)ethane] gold (I) Chloride Hydrate; chloride”, the ILS is reported as 65%.
“Bis [(1-diphenylphosphino, 2-diethyl) ethane] gold (I) Chloride [listing 1 of 2 here]” showed an ILS of 54%.
For CISPLATIN, the ILS was 125%.

Tested on: P388
Assay: In vivo maximally tolerated dose for B6D2F1 mice on an ip P388 leukemia every day for 5 days regimen
Format: functional, organism-based
Conditions: Mus musculus
Method in brief: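 B6D2F1 mice inoculated ip with 10⁶ P388 leukemia cells. Complex in DMA or ethanol plus saline, with Cremophor-EL if needed, 0.5 mL, freshly made. Given ip days 1–5 starting 24 h after inoculation, at five log-spaced doses to find the MTD. Groups of six; untreated and cisplatin controls. Mortality checked daily for 45 days; end points MST and ILS.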
“Bis [1,2-bis(diphenylphosphino)ethane] gold (I) 2-hydroxy-1-ethane sulphonate” showed an MTD (uM day-1 kg-1) of 2.
For “Bis [1,2-bis(diphenylphosphino)ethane] gold (I) Bromide Hydrate”, the MTD (uM day-1 kg-1) was 2.
Substance “Bis [1,2-bis(diphenylphosphino)ethane] gold (I) Chloride Hydrate [listing 1 of 2 here]” has an MTD (uM day-1 kg-1) of 3.
In the case of “Bis [1,2-bis(diphenylphosphino)ethane] gold (I) Iodide Hydrate”, the MTD (uM day-1 kg-1) is reported as 2.
Work on “Bis [1,2-bis(diphenylphosphino)ethane] gold (I) Methanesulfonate” yielded an MTD (uM day-1 kg-1) of 2.
For “Bis [1,2-bis(diphenylphosphino)ethane] gold (I) Nitrate [listing 1 of 2 here]”, the MTD (uM day-1 kg-1) was 3.
Work on “Bis [1,2-bis(diphenylphosphino)ethene] gold (I) Chloride [listing 1 of 2 here]” yielded an MTD (uM day-1 kg-1) of 2.
With “Bis [1,2-bis(diphenylphosphino)propane] gold (I) Chloride [listing 1 of 2 here]” the MTD (uM day-1 kg-1) was 3.
In the case of “Bis [1,2-bis(dipyridine-2-ylphosphino)ethane] gold (I) Chloride Hydrate; chloride”, the MTD (uM day-1 kg-1) is reported as 8.
With “Bis [1,2-bis(dipyridine-4-ylphosphino)ethane] gold (I) Chloride Hydrate; chloride” the MTD (uM day-1 kg-1) was 6.
In the case of “Bis [1,2-bis[bis(3-fluorophenyl)phosphino)ethane] gold (I) Chloride”, the MTD (uM day-1 kg-1) is reported as 10.
“Bis [1,2-bis[bis(4-fluorophenyl)phosphino)ethane] gold (I) Chloride” showed an MTD (uM day-1 kg-1) of 3.
For “Bis [1,2-bis[bis(5-H-dibenzophospholyl)ethane] gold (I) Nitrate”, the MTD (uM day-1 kg-1) was 4.
Work on “Bis [1-dipphenyl,2-phenylmethylphosphino)ethane] gold (I) Chloride Hydrate; chloride” yielded an MTD (uM day-1 kg-1) of 3.
“Bis [(1-diphenylphosphino, 2-diethyl) ethane] gold (I) Chloride [listing 1 of 2 here]” gave an MTD (uM day-1 kg-1) of 4.
For CISPLATIN, the MTD (uM day-1 kg-1) was 7.

Tested on: M5076
Assay: In vivo maximum increase in lifespan produced in mice bearing M5076 reticulum cell sarcoma implanted tumor
Format: functional
Conditions: Mus musculus
Method in brief: as §2
For “Bis [1,2-bis(diphenylphosphino)ethane] gold (I) Chloride Hydrate [listing 1 of 2 here]”, the ILS was 57%.
In the case of “Bis [1,2-bis(diphenylphosphino)ethane] gold (I) Iodide Hydrate”, the ILS is reported as 52%.
For “Bis [1,2-bis(diphenylphosphino)ethene] gold (I) Chloride [listing 1 of 2 here]”, the ILS was 69%.
With “Bis [1,2-bis(diphenylphosphino)propane] gold (I) Chloride [listing 1 of 2 here]” the ILS was 116%.
In the case of “Bis [(1-diphenylphosphino, 2-diethyl) ethane] gold (I) Chloride [listing 1 of 2 here]”, the ILS is reported as 46%.
Work on CISPLATIN yielded an ILS of 103%.

Tested on: B16
Assay: In vitro concentration which inhibits cloning efficiency of B16 melanoma cells by 50% on a 2-h exposure was determined.
Format: functional, cell-based, Mus musculus
Conditions: not given
Method in brief: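 Clonogenic assay with B16 melanoma cells grown in monolayer culture. Cells were exposed to drug for 2 h, either in medium containing 10% fetal calf serum or in serum-free medium, and then cloned. IC50 is the concentration cutting cloning efficiency by 50%.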
“Bis [1,2-bis(diphenylphosphino)ethane] gold (I) Chloride Hydrate [listing 2 of 2 here]” gave an IC50 of 4.5 µM.
Substance “Bis [1,2-bis(diphenylphosphino)ethane] gold (I) Nitrate [listing 2 of 2 here]” has an IC50 of 4 µM.
Substance “Bis [1,2-bis(diphenylphosphino)ethene] gold (I) Chloride [listing 2 of 2 here]” has an IC50 of 2 µM.
For “Bis [1,2-bis(diphenylphosphino)propane] gold (I) Chloride [listing 2 of 2 here]”, the IC50 was 0.6 µM.
“Bis [(1-diphenylphosphino, 2-diethyl) ethane] gold (I) Chloride [listing 2 of 2 here]” gave an IC50 of 5 µM.

Tested on: not listed separately
Assay: as §1
Format: organism-based
Conditions: not given
Method in brief: as §2
“Bis [1,2-bis(diphenylphosphino)ethene] gold (I) Chloride [listing 1 of 2 here]” gave an ILS of 35%.
Work on “Bis [1,2-bis(diphenylphosphino)propane] gold (I) Chloride [listing 1 of 2 here]” yielded an ILS of 34%.
For “Bis [1,2-bis(dipyridine-2-ylphosphino)ethane] gold (I) Chloride Hydrate; chloride”, the ILS was 43%.
In the case of CISPLATIN, the ILS is reported as 75%.
